Values after ≈ are worked out from the molar mass of the structure shown. Active and inactive are the calls of the source. No cut-off for these calls is given here.
Tests used:
Staphylococcus aureus [1] = assay: Bacteriostatic activity against vancomycin-resistant Staphylococcus aureus VRS12 clinical isolate after 20 hrs by broth microdilution method; assay type: functional; conditions: VRS12, 20 h
Method in brief: (§1)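 Broth microdilution MIC over 128 to 1 μg/mL, run alongside methicillin, linezolid and vancomycin. MIC taken as the lowest concentration with no visible growth.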

Staphylococcus aureus [2] = assay: Bacteriostatic activity against Staphylococcus aureus ATCC 25923 after 20 hrs by broth microdilution method; assay type: functional; conditions: ATCC 25923, 20 h; method in brief: as §1
Enterococcus faecium [3] = assay: Bactericidal activity against vancomycin-resistant Enterococcus faecium ATCC 700221 clinical isolate preincubated for 20 hrs followed by TSA plating and measured after 18 hrs; assay type: functional
Method in brief: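 MBC: 4 μL from wells with no growth in the MIC plate (Brain Heart Infusion broth, 37 °C, at least 20 h) spotted onto Tryptic Soy Agar. Read after at least 18 h at 37 °C.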

Staphylococcus aureus [4] = assay: Bactericidal activity against vancomycin-resistant Staphylococcus aureus VRS12 clinical isolate preincubated for 20 hrs followed by TSA plating and measured after 18 hrs; assay type: functional
Listeria monocytogenes = assay: Bacteriostatic activity against Listeria monocytogenes ATCC 19115 after 20 hrs by broth microdilution method; assay type: functional; conditions: ATCC 19115, 20 h
Method in brief: (§2)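 MIC by broth microdilution across 128 to 1 μg/mL in 96-well plates, 37 °C for at least 20 h. MIC is the lowest concentration with no visible growth.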

J774 = assay: Cytotoxicity against mouse J774 cells assessed as decrease in cell viability up to 128 ug/ml after 24 hrs by MTS assay; assay type: cell-based; conditions: j774, 24 h
[5] = Ratio of non toxic concentration for human Caco2 cells to MIC for methicillin-resistant Staphylococcus aureus ATCC 33592; assay type: toxicity; conditions: Caco-2 cells
Staphylococcus aureus [6] = assay: Bacteriostatic activity against methicillin-resistant Staphylococcus aureus NRS119 clinical isolate after 20 hrs by broth microdilution method; assay type: functional; conditions: NRS119, 20 h; method in brief: as §1
Staphylococcus aureus [7] = assay: Bacteriostatic activity against methicillin-resistant Staphylococcus aureus USA500 NRS385 clinical isolate after 20 hrs by broth microdilution method; assay type: functional; conditions: USA500 NRS385, 20 h; method in brief: as §1
Staphylococcus aureus [8] = assay: Bactericidal activity against methicillin-resistant Staphylococcus aureus NRS119 clinical isolate preincubated for 20 hrs followed by TSA plating and measured after 18 hrs; assay type: functional
Caco-2 = assay: Cytotoxicity against human Caco2 cells assessed as decrease in cell viability up to 128 ug/ml after 24 hrs by MTS assay; assay type: cell-based; conditions: caco-2, 24 h
Method in brief: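 Caco-2 cells were grown in DMEM with 20% FBS, 1X non-essential amino acids and penicillin-streptomycin at 37 °C, 5% CO2. Viability is % of DMSO-treated cells.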

Staphylococcus aureus [9] = assay: Potency index, ratio of methicillin MIC to test compound MIC for methicillin-resistant Staphylococcus aureus ATCC 33592; assay type: functional
Staphylococcus aureus [10] = assay: Antibacterial activity against methicillin-resistant Staphylococcus aureus USA300 in BALB/c mouse wound infection model assessed as reduction in bacterial burden in wound at 2% administered topically bid for 5 days relative to control; assay type: functional; parameters: scale not given: the % may be the effect or the level left
Method in brief: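 Female BALB/c mice, eight weeks old, n = 5 per group, injected intradermally with 40 μL of 1.32×10^9 CFU/mL MRSA USA300. Once an abscess or open wound formed, it was treated topically twice daily for five days with 2% agent in petroleum jelly, with vehicle as control. Wound tissue excised 12 h after the last dose, homogenized in PBS, diluted and plated on mannitol salt agar for 16 h or more at 37 °C. CFU reduction calculated against vehicle.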

Escherichia coli [11] = assay: Bacteriostatic activity against AcrAB-tolC deficient Escherichia coli JW5503-1 after 20 hrs by broth microdilution method; assay type: functional; conditions: JW5503-1, 20 h; method in brief: as §2
Staphylococcus aureus [12] = assay: Ratio of MIC for methicillin-resistant Staphylococcus aureus USA400 NRS123 measured after 10th to 14th passage to MIC for methicillin-resistant Staphylococcus aureus USA400 NRS123 measured prior 10th to 14th passage; assay type: functional
Method in brief: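 MRSA USA400 (NRS123) passaged serially, once a day, over 14 passages in two weeks. Broth microdilution MIC of test agent and ciprofloxacin measured after each passage. A four-fold MIC shift taken as resistance.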

Enterococcus faecalis [13] = assay: Potency index, ratio of vancomycin MIC to test compound MIC for vancomycin-resistant Enterococcus faecalis ATCC 51575
Staphylococcus aureus [14] = assay: Bacteriostatic activity against methicillin-resistant Staphylococcus aureus USA800 NRS387 clinical isolate after 20 hrs by broth microdilution method; assay type: functional; conditions: USA800 NRS387, 20 h; method in brief: as §1
Staphylococcus aureus [15] = assay: Bactericidal activity against methicillin-resistant Staphylococcus aureus USA800 NRS387 clinical isolate preincubated for 20 hrs followed by TSA plating and measured after 18 hrs; assay type: functional
Enterococcus faecium [16] = assay: Bacteriostatic activity against vancomycin-resistant Enterococcus faecium ATCC 700221 clinical isolate after 20 hrs by broth microdilution method; assay type: functional; conditions: ATCC 700221, 20 h
Method in brief: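 Broth microdilution MIC over 128 to 1 μg/mL in Brain Heart Infusion broth, 37 °C for at least 20 h. MIC taken as the lowest concentration with no visible growth.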

Staphylococcus aureus [17] = assay: Bacteriostatic activity against methicillin-resistant Staphylococcus aureus USA400 NRS123 measured over 14 days by broth microdilution method
Escherichia coli [18] = assay: Bacteriostatic activity against Escherichia coli BW25113 after 20 hrs by broth microdilution method; assay type: functional; conditions: BW25113, 20 h; method in brief: as §2
Staphylococcus aureus [19] = assay: Bacteriostatic activity against methicillin-resistant Staphylococcus aureus USA700 NRS386 clinical isolate after 20 hrs by broth microdilution method; assay type: functional; conditions: USA700 NRS386, 20 h; method in brief: as §1
Acinetobacter baumannii = assay: Bacteriostatic activity against Acinetobacter baumannii ATCC 19606 after 20 hrs by broth microdilution method; assay type: functional; conditions: ATCC 19606 = CIP 70.34 = JCM 6841, 20 h; method in brief: as §2
Staphylococcus aureus [20] = assay: Bacteriostatic activity against vancomycin-intermediate Staphylococcus aureus NRS1 clinical isolate after 20 hrs by broth microdilution method; assay type: functional; conditions: NRS1, 20 h; method in brief: as §1
Staphylococcus aureus [21] = assay: Bacteriostatic activity against methicillin-resistant Staphylococcus aureus USA300 NRS384 clinical isolate after 20 hrs by broth microdilution method; assay type: functional; conditions: USA300 NRS384, 20 h; method in brief: as §1
Staphylococcus aureus [22] = assay: Bactericidal activity against methicillin-resistant Staphylococcus aureus USA300 NRS384 clinical isolate preincubated for 20 hrs followed by TSA plating and measured after 18 hrs; assay type: functional
Enterococcus faecalis [23] = assay: Bacteriostatic activity against Enterococcus faecalis ATCC 29212 after 20 hrs by broth microdilution method; assay type: functional; conditions: ATCC 29212, 20 h; method in brief: as §1
Staphylococcus aureus [24] = assay: Bactericidal activity against methicillin-resistant Staphylococcus aureus USA700 NRS386 clinical isolate preincubated for 20 hrs followed by TSA plating and measured after 18 hrs; assay type: functional
Staphylococcus aureus [25] = assay: Antibacterial activity against methicillin-resistant Staphylococcus aureus USA300 at 12 ug/ml preincubated for 24 hrs followed by agar plating and measured after 18 to 20 hrs by time-kill assay relative to control; assay type: functional
Staphylococcus aureus [26] = assay: Bactericidal activity against methicillin-resistant Staphylococcus aureus USA500 NRS385 clinical isolate preincubated for 20 hrs followed by TSA plating and measured after 18 hrs; assay type: functional
[27] = Ratio of non toxic concentration for mouse J774 cells to MIC for methicillin-resistant Staphylococcus aureus ATCC 33592; assay type: toxicity
Pseudomonas aeruginosa = assay: Bacteriostatic activity against Pseudomonas aeruginosa ATCC 15442 after 20 hrs by broth microdilution method; assay type: functional; conditions: ATCC 15442, 20 h; method in brief: as §2
Staphylococcus aureus [28] = assay: Bacteriostatic activity against methicillin-resistant Staphylococcus aureus ATCC 33592 after 20 hrs by broth microdilution method; assay type: functional; conditions: ATCC 33592, 20 h; method in brief: as §1
Staphylococcus aureus [29] = assay: Bactericidal activity against methicillin-resistant Staphylococcus aureus USA400 NRS123 clinical isolate preincubated for 20 hrs followed by TSA plating and measured after 18 hrs; assay type: functional
Staphylococcus aureus [30] = assay: Bactericidal activity against vancomycin-intermediate Staphylococcus aureus NRS1 clinical isolate preincubated for 20 hrs followed by TSA plating and measured after 18 hrs; assay type: functional
Staphylococcus aureus [31] = assay: Antibacterial activity against Staphylococcus aureus assessed as growth inhibition at 16 ug/ml after 24 hrs; assay type: functional, organism-based
Method in brief: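 S. aureus grown in Mueller Hinton Broth to early exponential phase, then exposed to compound (16 μg/mL; DMSO stocks 10 mg/mL) or DMSO in duplicate, 37 °C for 24 h. OD600 read; percent normalized OD600 = (X − media blank)/(DMSO control − media blank) × 100.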

Enterococcus faecalis [32] = assay: Bacteriostatic activity against vancomycin-resistant Enterococcus faecalis ATCC 51575 after 20 hrs by broth microdilution method; assay type: functional; conditions: ATCC 51575, 20 h; method in brief: as §1
Staphylococcus aureus [33] = assay: Bacteriostatic activity against methicillin-resistant Staphylococcus aureus USA400 NRS123 clinical isolate after 20 hrs by broth microdilution method; assay type: functional; conditions: USA400 NRS123, 20 h; method in brief: as §1
Klebsiella pneumoniae = assay: Bacteriostatic activity against Klebsiella pneumoniae BAA 1706 after 20 hrs by broth microdilution method; assay type: functional; conditions: BAA 1706, 20 h; method in brief: as §2
Staphylococcus aureus [34] = assay: Antibacterial activity against methicillin-resistant Staphylococcus aureus USA300 at 6 ug/ml preincubated up to12 hrs followed by agar plating and measured after 18 to 20 hrs by time-kill assay; assay type: functional, organism-based

Structure (SMILES)	MIC (Staphylococcus aureus [1]) [µg/mL]	MIC (Staphylococcus aureus [2]) [µg/mL]	MBC (Enterococcus faecium [3]) [µg/mL]	MBC (Staphylococcus aureus [4]) [µg/mL]	MIC (Listeria monocytogenes) [µg/mL]	MIC (Staphylococcus aureus [6]) [µg/mL]	MIC (Staphylococcus aureus [7]) [µg/mL]	MBC (Staphylococcus aureus [8]) [µg/mL]	Activity (Staphylococcus aureus [10]) [%]	MIC (Escherichia coli [11]) [µg/mL]	MBC (Staphylococcus aureus [15]) [µg/mL]	MIC (Enterococcus faecium [16]) [µg/mL]	MIC (Staphylococcus aureus [19]) [µg/mL]	MIC (Staphylococcus aureus [21]) [µg/mL]	MBC (Staphylococcus aureus [22]) [µg/mL]	MBC (Staphylococcus aureus [24]) [µg/mL]	MBC (Staphylococcus aureus [26]) [µg/mL]	MBC (Staphylococcus aureus [29]) [µg/mL]	MBC (Staphylococcus aureus [30]) [µg/mL]	MIC (Staphylococcus aureus [33]) [µg/mL]	also measured
C[C@@H]1C[C@H](C)CN(S(=O)(=O)c2ccc(C(=O)Nc3nnc(-c4cccs4)o3)cc2)C1 (mixture of isomers)	2	2 to 4	128	> 128	4	2	2	> 128	72.41	2	> 128	2	2	2	> 128	> 128	> 128	> 128	> 128	2	Activity (J774): Non-Toxic; selectivity ratio [5]: 63; Activity (Caco-2): Non-Toxic; Ratio (Staphylococcus aureus [9]): > 64; Ratio (Staphylococcus aureus [12]): 1; Ratio (Enterococcus faecalis [13]): >32; MIC (Staphylococcus aureus [14]): 2 µg/mL; Activity (Staphylococcus aureus [17]): Active; MIC (Escherichia coli [18]): > 128 µg/mL; MIC (Acinetobacter baumannii): 128 µg/mL; MIC (Staphylococcus aureus [20]): 2 µg/mL; MIC (Enterococcus faecalis [23]): 4 µg/mL; Activity (Staphylococcus aureus [25]): 2.01 deltalog10CFU/ml; selectivity ratio [27]: 63; MIC (Pseudomonas aeruginosa): > 128 µg/mL; MIC (Staphylococcus aureus [28]): 2 to 4 µg/mL; growth inhibition (GI) (Staphylococcus aureus [31]): Active; MIC (Enterococcus faecalis [32]): 4 µg/mL; MIC (Klebsiella pneumoniae): > 128 µg/mL
CC(=O)O[C@H]1C[C@@]2(C)[C@@H](C[C@@H](O)[C@H]3[C@@]4(C)CC[C@@H](O)[C@@H](C)[C@@H]4CC[C@@]32C)/C1=C(\CCC=C(C)C)C(=O)O [FUSIDIC ACID]									77.91												
CC(=O)NC[C@H]1CN(c2ccc(N3CCOCC3)c(F)c2)C(=O)O1 [LINEZOLID]	≤ 1		64 (≈ 190 µM)	32 (≈ 94.9 µM)		32 (≈ 94.9 µM)	≤ 1	32 (≈ 94.9 µM)		8 (≈ 23.7 µM)	128 (≈ 379 µM)	≤ 1	≤ 1	≤ 1	64 (≈ 190 µM)	128 (≈ 379 µM)	2 (≈ 5.93 µM)	64 (≈ 190 µM)	1 (≈ 2.96 µM)	≤ 1	MIC (Staphylococcus aureus [14]): ≤ 1 µg/mL; MIC (Escherichia coli [18]): > 128 µg/mL; MIC (Staphylococcus aureus [20]): ≤ 1 µg/mL
CN[C@H](CC(C)C)C(=O)N[C@H]1C(=O)N[C@@H](CC(N)=O)C(=O)N[C@H]2C(=O)N[C@H]3C(=O)N[C@H](C(=O)N[C@H](C(=O)O)c4cc(O)cc(O)c4-c4cc3ccc4O)[C@H](O)c3ccc(c(Cl)c3)Oc3cc2cc(c3O[C@@H]2O[C@H](CO)[C@@H](O)[C@H](O)[C@H]2O[C@H]2C[C@](C)(N)[C@H](O)[C@H](C)O2)Oc2ccc(cc2Cl)[C@H]1O [VANCOMYCIN]	> 128	1 to 2 (≈ 0.69 to 1.38 µM)	> 128	> 128	1 (≈ 0.69 µM)	≤ 1	≤ 1	≤ 1			2 (≈ 1.38 µM)	> 128	≤ 1	≤ 1	≤ 1	≤ 1	2 (≈ 1.38 µM)	≤ 1	4 (≈ 2.76 µM)	≤ 1	MIC (Enterococcus faecalis [23]): 2 µg/mL (≈ 1.38 µM); Activity (Staphylococcus aureus [34]): Active; MIC (Staphylococcus aureus [28]): 1 to 2 µg/mL (≈ 0.69 to 1.38 µM); MIC (Enterococcus faecalis [32]): > 128 µg/mL

Reference: ChEMBL document CHEMBL4152323, “N-(1,3,4-oxadiazol-2-yl)benzamide analogs, bacteriostatic agents against methicillin- and vancomycin-resistant bacteria” (Eur J Med Chem, 2018)
